Published values collected from several papers.
Target: Serine/threonine-protein kinase 32C (STK32C, Homo sapiens, UniProt Q86UX6)

COc1cc(-c2cn(C3CCc4c(F)cccc4N(CC(F)(F)F)C3=O)nn2)ccc1-n1cnc(C)c1 (centres unmarked) — remaining binding (cell-free assay; competition with immobilised ligand; 1 µM): 100%
Cc1cnn2ncc(-c3ccnc(N(C)C)n3)c2c1 — remaining binding (binding; 1 µM): 100%
COc1cnc(Nc2cccc(S(N)(=O)=O)c2)nc1N1CCN(c2ccccc2)C(=O)C1 — remaining binding (binding; competition with immobilised ligand; 1 µM): 100%
N[C@H]1CCN(c2nccc(-c3cnn4ncccc34)n2)C1 — remaining binding (binding; 1 µM): 97%
Cc1c(NC(=O)c2cc(C(N)=O)nc3cc(F)ccc23)c(C(F)(F)F)nn1Cc1ccc(C#N)cc1 — remaining binding (binding; competition with immobilised ligand; 1 µM): 69%
CN(C)c1nccc(-c2cnn3ncccc23)n1 — remaining binding (binding; 1 µM): 100%
N#Cc1ccccc1CSc1nnc2c(n1)[nH]c1ccccc12 — remaining binding (binding; competition with immobilised ligand; 10 µM): 83%
O=C(NCc1ncc(C(F)(F)F)cc1Cl)c1ccc2c(c1)C1(CCS(=O)(=O)CC1)[C@@H](C1CC1)N2S(=O)(=O)c1ccc(F)cc1 — remaining binding (cell-free assay; competition with immobilised ligand; 1 µM): 100%
CC1CCCN1c1nccc(-c2cnn3ncccc23)n1 (centres unmarked) — remaining binding (binding; 1 µM): 100%
c1cncc(-c2cccc(Nc3nccc(NC4CCCCC4)n3)c2)c1 — remaining binding (binding; competition with immobilised ligand; 10 µM): 55%
O=C(NCCCN1CCOCC1)c1ccc(Nc2nccc(-c3cc4ccccc4s3)n2)cc1 — remaining binding (binding; competition with immobilised ligand; 1 µM): 92%
CN(CCCC(F)(F)F)c1nccc(-c2cnn3ncccc23)n1 — remaining binding (binding; 1 µM): 65%
CS(=O)(=O)N1CCCC(NC(=O)[C@H](CCC2CCCCC2)NC(=O)c2ccc(CNc3ncnc4c3nnn4-c3ccccc3)cc2)C1 (some centres unmarked) — remaining binding (cell-free assay; competition with immobilised ligand; 0.1 µM): 100%
C[C@@H]1CN(c2ccc3ncc(-c4ccc5[nH]nc(C6CC6)c5c4)n3n2)C[C@H](C)O1 — remaining binding (binding; competition with immobilised ligand; 50 nM): 85%
Cc1c[nH]c2nccc(Oc3c(F)cc(Nc4cc(Cl)nc(N)n4)cc3F)c12 — remaining binding (cell-free assay; competition with immobilised ligand; 0.1 µM): 93%
Nc1ncc2c(n1)-c1c([nH]c3ccc(C#CC4CC4)cc13)CCCC2 — remaining binding (binding; competition with immobilised ligand; 1 µM): 100%
O=C(c1ccc(Nc2nccc(-c3cc4ccccc4s3)n2)cc1)N1CCC(N2CCCC2)CC1 — remaining binding (binding; competition with immobilised ligand; 1 µM): 100%
